Laboratory results as given in ChEMBL document CHEMBL5712080, “PRMT5 promotes cell proliferation by inhibiting BTG2 expression via the ERK signaling pathway in hepatocellular carcinoma” (Cancer Med, 2018).
Activity calls are given as the source filed them.

Columns and labels:
Huh-7 [1] = experiment: Upregulation of BTG2 protein in PRMT5 knockdown human Huh-7 cells at 20 microM for 24 hrs by Western blot analysis; type: functional, cell-based
Method in brief: (§1)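 Huh7 or SK-Hep1 cells stably carrying lentiviral shRNA against PRMT5, selected 2 weeks in puromycin (final 1 μg/mL), grown in DMEM/10% FBS at 37°C, 5% CO2. Cells pretreated 24 h with 20 μM PD184352 (ERK phosphorylation inhibitor). RIPA lysates run on 8–12% SDS-PAGE, PVDF, 5% milk block, primary antibody overnight at 4°C, HRP secondary, chemiluminescent detection. Histone 3 was the nuclear loading control.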

SK-HEP1 [2] = experiment: Upregulation of BTG2 protein in PRMT5 knockdown human SK-HEP1 cells at 20 microM for 24 hrs by Western blot analysis; type: functional, cell-based; method in brief: as §1
SK-HEP1 [3] = experiment: Reversal of ERK phosphorylation level in human SK-HEP1 cells at 500 nM for 4 days in presence of PD184352 by Western blotting analysis; type: functional, cell-based; conditions: time 4.0 day
[4] = target: Protein arginine N-methyltransferase 5 (Homo sapiens) (UniProt O14744); experiment: Inhibition of PRMT5 in human Huh-7 cells assessed as upregulation of BTG2 protein level at 500 nM for 4 days by Western blot analysis; type: cell-based; conditions: time 4.0 day
Protein arginine N-methyltransferase 5 (Homo sapiens), sequence (O14744 whole entry): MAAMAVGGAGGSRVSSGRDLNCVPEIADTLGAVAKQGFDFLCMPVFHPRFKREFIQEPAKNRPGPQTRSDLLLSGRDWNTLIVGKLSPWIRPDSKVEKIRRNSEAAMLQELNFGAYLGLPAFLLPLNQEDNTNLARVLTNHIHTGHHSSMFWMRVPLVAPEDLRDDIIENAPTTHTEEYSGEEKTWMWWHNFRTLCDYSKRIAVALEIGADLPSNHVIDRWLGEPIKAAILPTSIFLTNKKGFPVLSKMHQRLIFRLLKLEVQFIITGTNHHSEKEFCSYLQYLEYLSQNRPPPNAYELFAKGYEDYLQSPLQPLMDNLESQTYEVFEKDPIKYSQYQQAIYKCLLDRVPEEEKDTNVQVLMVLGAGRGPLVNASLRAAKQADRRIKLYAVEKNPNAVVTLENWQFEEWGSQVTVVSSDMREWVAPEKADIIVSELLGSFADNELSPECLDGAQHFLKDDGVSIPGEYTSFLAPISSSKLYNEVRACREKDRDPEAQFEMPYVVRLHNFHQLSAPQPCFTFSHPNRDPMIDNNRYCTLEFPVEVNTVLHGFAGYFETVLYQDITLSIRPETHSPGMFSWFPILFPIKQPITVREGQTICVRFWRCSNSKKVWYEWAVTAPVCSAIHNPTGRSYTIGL

[5] = target: Protein arginine N-methyltransferase 5 (Homo sapiens) (UniProt O14744); experiment: Inhibition of PRMT5 in human SK-HEP1 cells assessed as upregulation of ERK phosphorylation level at 500 nM for 4 days by Western blot analysis; type: cell-based; conditions: time 4.0 day
Huh-7 [6] = experiment: Reversal of BTG2 protein level in human Huh-7 cells at 500 nM for 4 days in presence of PD184352 by Western blotting analysis; type: functional, cell-based; conditions: time 4.0 day
[7] = target: Protein arginine N-methyltransferase 5 (Homo sapiens) (UniProt O14744); experiment: Inhibition of PRMT5 in human Huh-7 cells assessed as H4R3me2s protein level at 500 nM for 4 days by Western blot analysis; type: cell-based; conditions: time 4.0 day
Huh-7 [8] = experiment: Reversal of H4R3me2s level in human Huh-7 cells at 500 nM for 4 days in presence of PD184352 by Western blotting analysis; type: functional, cell-based; conditions: time 4.0 day
SK-HEP1 [9] = experiment: Reversal of BTG2 protein level in human SK-HEP1 cells at 500 nM for 4 days in presence of PD184352 by Western blotting analysis; type: functional, cell-based; conditions: time 4.0 day
Huh-7 [10] = experiment: Reversal of ERK phosphorylation level in human Huh-7 cells at 500 nM for 4 days in presence of PD184352 by Western blotting analysis; type: functional, cell-based; conditions: time 4.0 day
[11] = target: Protein arginine N-methyltransferase 5 (Homo sapiens) (UniProt O14744); experiment: Inhibition of PRMT5 in human Huh-7 cells assessed as upregulation of ERK phosphorylation level at 500 nM for 4 days by Western blot analysis; type: cell-based; conditions: time 4.0 day
SK-HEP1 [12] = experiment: Reversal of H4R3me2s level in human SK-HEP1 cells at 500 nM for 4 days in presence of PD184352 by Western blotting analysis; type: functional, cell-based; conditions: time 4.0 day
[13] = target: Protein arginine N-methyltransferase 5 (Homo sapiens) (UniProt O14744); experiment: Inhibition of PRMT5 in human SK-HEP1 cells assessed as upregulation of BTG2 protein level at 500 nM for 4 days by Western blot analysis; type: cell-based; conditions: time 4.0 day
[14] = target: Protein arginine N-methyltransferase 5 (Homo sapiens) (UniProt O14744); experiment: Inhibition of PRMT5 in human SK-HEP1 cells assessed as H4R3me2s protein level at 500 nM for 4 days by Western blot analysis; type: cell-based; conditions: time 4.0 day

O=C(NOCC1CC1)c1ccc(F)c(F)c1Nc1ccc(I)cc1Cl
active: Activity (Huh-7 [1]) | Activity (SK-HEP1 [2])

O=C(NC[C@H](O)CN1CCc2ccccc2C1)c1ccnc(NC2CCC2)c1
active: Activity (SK-HEP1 [3]) | inhibition [4] | inhibition [5] | Activity (Huh-7 [6]) | inhibition [7] | Activity (Huh-7 [8]) | Activity (SK-HEP1 [9]) | Activity (Huh-7 [10]) | inhibition [11] | Activity (SK-HEP1 [12]) | inhibition [13] | inhibition [14]
